Series [1] deals with Liver microsome. Briefly: Effect on mitochondrial transmembrane potential in Wistar Han rat liver mitochondria energized with succinate assessed as mitochondrial transmembrane electropotential at 0.133 ug/mg of protein (reference value: 204.2 +/- 5.6 mV). In kind it is functional.
The subject of series [2] is Liver microsome. Briefly: Effect on mitochondrial transmembrane potential in Wistar Han rat liver mitochondria energized with succinate assessed as mitochondrial transmembrane electropotential at 0.333 ug/mg of protein (reference value: 204.2 +/- 5.6 mV). It is filed as functional.
The subject of series [3] is Liver microsome. Briefly: Effect on mitochondrial transmembrane potential in Wistar Han rat liver mitochondria energized with succinate assessed as ADP depolarization at 0.667 ug/mg of protein (reference value: 25.3 +/- 2.1 mV). In kind it is functional.
Series [4] deals with Liver microsome. Kind of series: Effect on mitochondrial transmembrane potential in Wistar Han rat liver mitochondria energized with succinate assessed as ADP depolarization at 1.333 ug/mg of protein (reference value: 25.3 +/- 2.1 mV). In kind it is functional.
In series [5] the test system is Liver microsome. Briefly: Effect on mitochondrial transmembrane potential in Wistar Han rat liver mitochondria energized with succinate assessed as time duration of lag phase at 0.333 ug/mg of protein (reference value: 33.0 +/- 4.6 sec). In kind it is functional. A digest of the protocol: (§1)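 Isolated male Wistar rat liver mitochondria (1.5 mg protein) in 125 mM sucrose, 65 mM KCl, 5 mM KH2PO4, 2.5 mM MgCl2, 5 mM HEPES pH 7.4, 30°C, with 3 μM TPP+. Compound added for 1 min, then 10 mM succinate plus 3 μM rotenone. State 3 started with ADP (83.3 nmol/mg protein). ΔΨ read with a TPP+-selective electrode and calculated by the Kamo equation without binding correction.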

Series [6] relates to BJ. Briefly: Induction of apoptosis in human BJ cells assessed as distribution of mitochondrial polarization and morphology at 0.25 ug/ml after 6 hrs by confocal microscopy. It is filed as cell-based. In outline: (§2)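 Cells were seeded on glass coverslips and left to attach for 24 h. They were then exposed to vehicle or 0.25 μg/ml compound for 6 h. For the last 30 min they were loaded with 100 nM TMRM in saline buffer with 15 mM glucose, and the probe was kept present during imaging. Mitochondrial polarization and morphology were imaged by fluorescence microscopy, and the TMRM fluorescence standard deviation was quantified. Four independent preparations, mean ± SEM.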

The nature of series [7]: Induction of apoptosis in human MCF12A cells assessed as distribution of mitochondrial polarization and morphology at 0.25 ug/ml after 6 hrs by confocal microscopy. In kind it is cell-based. Conditions: mcf-12a. A digest of the protocol:
as §2

For series [8], the system named is Liver microsome. Kind of series: Reduction in ADP-induced mitochondrial transmembrane electropotential in Wistar Han rat liver mitochondria energized with succinate at >0.3 ug/mg of protein. In kind it is functional.
The test system of series [9] is Liver microsome. Kind of series: Effect on mitochondrial transmembrane potential in Wistar Han rat liver mitochondria energized with succinate assessed as mitochondrial transmembrane electropotential at 0.06 ug/mg of protein (reference value: 220.6 +/- 2.5 mV). In kind it is functional.
Series [10] relates to Liver microsome. Kind of series: Effect on mitochondrial transmembrane potential in Wistar Han rat liver mitochondria energized with succinate assessed as mitochondrial transmembrane electropotential at 0.133 ug/mg of protein (reference value: 220.6 +/- 2.5 mV). It is filed as functional.
For series [11], the system named is Liver microsome. Kind of series: Effect on mitochondrial transmembrane potential in Wistar Han rat liver mitochondria energized with succinate assessed as ADP depolarization at 0.067 ug/mg of protein (reference value: 34.6 +/- 1.9 mV). It is filed as functional.
The subject of series [12] is Liver microsome. Kind of series: Effect on mitochondrial transmembrane potential in Wistar Han rat liver mitochondria energized with succinate assessed as ADP depolarization at 1.333 ug/mg of protein (reference value: 34.6 +/- 1.9 mV). In kind it is functional.
Series [13] deals with Liver microsome. Kind of series: Effect on mitochondrial transmembrane potential in Wistar Han rat liver mitochondria energized with succinate assessed as time duration of lag phase at 0.067 ug/mg of protein (reference value: 46.7 +/- 3.9 sec). It is filed as functional. In outline: as §1
Series [14] concerns Liver microsome. Kind of series: Effect on mitochondrial transmembrane potential in Wistar Han rat liver mitochondria energized with succinate assessed as time duration of lag phase at 0.667 ug/mg of protein Rvb = 46.7 +/- 3.9 sec). In kind it is functional. A digest of the protocol:
as §1

For series [15], the system named is Liver microsome. Kind of series: Effect on mitochondrial transmembrane potential in Wistar Han rat liver mitochondria energized with succinate assessed as time duration of lag phase at 1.333 ug/mg of protein Rvb = 46.7 +/- 3.9 sec). In kind it is functional. A digest of the protocol:
as §1

Series [16] relates to Liver microsome. Briefly: Effect on mitochondrial transmembrane potential in Wistar Han rat liver mitochondria energized with succinate assessed as mitochondrial transmembrane electropotential at 0.133 ug/mg of protein (reference value: 198.0 +/- 5.6 mV). In kind it is functional.
Series [17] concerns Liver microsome. Briefly: Effect on mitochondrial transmembrane potential in Wistar Han rat liver mitochondria energized with succinate assessed as ADP depolarization at 0.067 ug/mg of protein (reference value: 23.9 +/- 3.3 mV). It is filed as functional.
The subject of series [18] is Liver microsome. Kind of series: Effect on mitochondrial transmembrane potential in Wistar Han rat liver mitochondria energized with succinate assessed as ADP depolarization at 0.133 ug/mg of protein (reference value: 23.9 +/- 3.3 mV). It is filed as functional.
The test system of series [19] is Liver microsome. Kind of series: Effect on mitochondrial transmembrane potential in Wistar Han rat liver mitochondria energized with succinate assessed as ADP depolarization at 0.333 ug/mg of protein (reference value: 23.9 +/- 3.3 mV). It is filed as functional.
The subject of series [20] is Liver microsome. Briefly: Effect on mitochondrial transmembrane potential in Wistar Han rat liver mitochondria energized with succinate assessed as time duration of lag phase at 0.133 ug/mg of protein (reference value: 40.5 +/- 4.5 sec). In kind it is functional. A digest of the protocol: as §1
The subject of series [21] is Liver mitochondria (Rattus norvegicus). Briefly: Effect on mitochondrial transmembrane potential in Wistar Han rat liver mitochondria energized with succinate assessed as time duration of lag phase at 0.333 ug/mg of protein (reference value: 40.5 +/- 4.5 sec).
For series [22] the test system is unchanged. Briefly: Effect on mitochondrial transmembrane potential in Wistar Han rat liver mitochondria energized with succinate assessed as time duration of lag phase at 1.333 ug/mg of protein (reference value: 40.5 +/- 4.5 sec).
Series [23] deals with Liver microsome. Kind of series: Effect on mitochondrial transmembrane potential in Wistar Han rat liver mitochondria energized with succinate assessed as mitochondrial transmembrane electropotential at 0.333 ug/mg of protein (reference value: 216.0 +/- 7.4 mV). It is filed as functional.
The subject of series [24] is Liver microsome. Briefly: Effect on mitochondrial transmembrane potential in Wistar Han rat liver mitochondria energized with succinate assessed as mitochondrial transmembrane electropotential at 1.333 ug/mg of protein (reference value: 216.0 +/- 7.4 mV). It is filed as functional. A digest of the protocol: as §1
Series [25] has as its system Liver microsome. Briefly: Effect on mitochondrial transmembrane potential in Wistar Han rat liver mitochondria energized with succinate assessed as ADP depolarization at 0.067 ug/mg of protein (reference value: 34.7 +/- 1.4 mV). It is filed as functional.
The subject of series [26] is Liver microsome. Briefly: Effect on mitochondrial transmembrane potential in Wistar Han rat liver mitochondria energized with succinate assessed as time duration of lag phase at 0.067 ug/mg of protein (reference value: 82.8 +/- 23.5 sec). In kind it is functional. In outline:
as §1

Series [27] has as its system Liver microsome. Briefly: Effect on mitochondrial transmembrane potential in Wistar Han rat liver mitochondria energized with succinate assessed as time duration of lag phase at 0.133 ug/mg of protein (reference value: 82.8 +/- 23.5 sec). It is filed as functional. In outline: as §1

Active and inactive are the calls of the source. The rule behind the calls is not given here.

Take `C=C(C)[C@@H]1CC[C@]2(COC(=O)CC[n+]3ccc(N(C)C)cc3)CC[C@]3(C)[C@H](CC[C@@H]4[C@@]5(C)CC[C@H](OC(=O)CC[n+]6ccc(N(C)C)cc6)C(C)(C)[C@@H]5CC[C@]43C)[C@@H]12.[Cl-].[Cl-]`: the Activity in series [1] was 206 mV; in series [2], 204 mV; in series [3], 23.1 mV; in series [4], 20.3 mV; in series [6] it was “Non-toxic”; in series [7], “Non-toxic”. Also, the TIME in series [5] stood at 0.00894 h.

With `C=C(C)[C@@H]1CC[C@]2(COC(=O)C[N+](C)(C)C(C)C)CC[C@]3(C)[C@H](CC[C@@H]4[C@@]5(C)CC[C@H](OC(=O)C[N+](C)(C)C(C)C)C(C)(C)[C@@H]5CC[C@]43C)[C@@H]12.[Cl-].[Cl-]`, the inhibition entry in series [8] was “Active”. Also, the Activity was determined as 217 mV in series [9], 217 mV in [10], 31.5 mV in series [11] and 19.8 mV in series [12]. In addition, the TIME in series [13] was determined as 0.0139 h; in [14], 0.0146 h; in series [15], 0.0144 h.

On to `C=C(C)[C@@H]1CC[C@]2(COC(=O)C(CC)[n+]3ccc(N(C)C)cc3)CC[C@]3(C)[C@H](CC[C@@H]4[C@@]5(C)CC[C@H](OC(=O)C(CC)[n+]6ccc(N(C)C)cc6)C(C)(C)[C@@H]5CC[C@]43C)[C@@H]12` (some centres not stated), for which the Activity was found to be 197 mV in [16], 22.3 mV in series [17], 23.2 mV in [18] and 23.2 mV in [19]. Further, the values for the TIME in [20], in series [21] and in series [22] were 0.0122 h, 0.0121 h and 0.0136 h, respectively.

Turning to `C=C(C)[C@@H]1CC[C@]2(COC(=O)C[n+]3ccc(N(C)C)cc3)CC[C@]3(C)[C@H](CC[C@@H]4[C@@]5(C)CC[C@H](OC(=O)C[n+]6ccc(N(C)C)cc6)C(C)(C)[C@@H]5CC[C@]43C)[C@@H]12.[Cl-].[Cl-]`, the results for the Activity in series [23], in [24] and in series [25] were 208 mV, 201 mV and 28.4 mV, respectively. Moreover, the TIME in series [26] was found to be 0.0219 h; in [27], 0.0233 h.

Values taken from ChEMBL document CHEMBL3351723, “New derivatives of lupane triterpenoids disturb breast cancer mitochondria and induce cell death” (Bioorg Med Chem, 2014).
